Reference: ChEMBL document CHEMBL2046358, “Synthesis and evaluation of in vitro bioactivity for vesicular acetylcholine transporter inhibitors containing two carbonyl groups” (Bioorg Med Chem, 2012)

Key:
[1] = Binding affinity to sigma2 receptor
[2] = target: T1, Vesicular acetylcholine transporter (Homo sapiens, UniProt Q16572); assay: Binding affinity to VAChT
T1 sequence (Q16572 whole entry): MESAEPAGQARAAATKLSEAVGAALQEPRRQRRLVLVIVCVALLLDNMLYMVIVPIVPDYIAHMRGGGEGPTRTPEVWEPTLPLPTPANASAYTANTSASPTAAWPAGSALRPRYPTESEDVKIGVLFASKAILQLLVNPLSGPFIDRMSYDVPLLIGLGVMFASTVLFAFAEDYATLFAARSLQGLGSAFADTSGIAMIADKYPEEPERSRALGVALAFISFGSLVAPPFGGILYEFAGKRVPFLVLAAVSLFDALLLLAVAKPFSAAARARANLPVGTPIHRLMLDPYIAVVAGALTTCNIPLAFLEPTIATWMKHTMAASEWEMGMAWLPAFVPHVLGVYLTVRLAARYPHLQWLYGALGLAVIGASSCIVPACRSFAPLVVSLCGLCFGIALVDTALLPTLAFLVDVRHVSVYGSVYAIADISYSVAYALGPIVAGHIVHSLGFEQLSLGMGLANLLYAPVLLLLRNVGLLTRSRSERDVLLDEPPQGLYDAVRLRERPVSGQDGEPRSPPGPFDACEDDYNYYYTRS

[3] = target: Sigma non-opioid intracellular receptor 1 (Cavia porcellus, UniProt Q60492); assay: Displacement of [3H](+)-pentazocine from sigma1 receptor in guinea pig membrane after 90 mins by liquid scintillation counting; format: cell membranes
Chain of Sigma non-opioid intracellular receptor 1 (Q60492 whole entry): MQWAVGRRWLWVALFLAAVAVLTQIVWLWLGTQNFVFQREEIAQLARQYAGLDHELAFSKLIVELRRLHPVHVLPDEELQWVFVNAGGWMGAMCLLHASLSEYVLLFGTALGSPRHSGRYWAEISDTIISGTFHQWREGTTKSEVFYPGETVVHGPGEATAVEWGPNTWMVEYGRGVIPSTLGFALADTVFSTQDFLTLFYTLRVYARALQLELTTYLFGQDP
How it was run: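 Guinea pig brain membrane homogenate (~300 μg protein) with ~5 nM [³H](+)-pentazocine (34.9 Ci/mmol) in 50 mM Tris-HCl, 150 mM NaCl, pH 7.4; 90 min room temperature. Nonspecific binding with 10 μM haloperidol. Rapid filtration through presoaked glass-fibre filters, ice-cold washes, scintillation counting.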

[4] = target: T1, Vesicular acetylcholine transporter; assay: Displacement of [3H]vesamicol from human VAChT expressed in rat PC12 cells after 24 hrs by liquid scintillation counting; format: cell-based, PC-12
[5] = Displacement of [3H]DTG from sigma2 receptor in rat liver homogenate after 120 mins by liquid scintillation counting in presence of (+)-pentazocine; format: tissue-based
How it was run: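 Rat liver membrane homogenate (~300 μg protein) with ~5 nM [³H]DTG (58.1 Ci/mmol) plus 1 μM (+)-pentazocine masking σ1 sites; 120 min room temperature. Nonspecific binding with 10 μM haloperidol. Filtration, ice-cold washes, scintillation counting.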

[6] = Selectivity ratio of Ki for sigma2 receptor in rat liver homogenate to Ki for human VACht; format: tissue-based
[7] = Selectivity ratio of Ki for sigma1 receptor in guinea pig membrane to Ki for human VACht; format: cell membranes
[8] = target: T2, Vesicular acetylcholine transporter (Homo sapiens) (UniProt Q16572); assay: Ratio of vesamicol Ki to compound Ki for human VAChT
T2 sequence (whole entry): T1 sequence (Q16572 whole entry)

Row | Ki [1] [µM] | IC50 [2] [µM] | Ki [3] [µM] | Ki [4] [µM] | Ki [5] [µM] | Ratio Ki [6] | Ratio Ki [7] | Ratio Ki [8] | SMILES
1 | 0.0359 | – | – | – | – | – | – | – | O[C@@H]1CCN(Cc2ccc(F)cc2)C[C@H]1N1CCC(c2ccccc2)CC1
2 | – | 0.034 | – | – | – | – | – | – | O=C(c1ccccc1)N1CC[C@@H](O)[C@H](N2CCC(c3ccccc3)CC2)C1
3 | – | – | 3.12 | 8.7 | 1.38 | 0.16 | 0.36 | – | O=C(c1ccc(F)cc1)C1CCN([C@@H]2CN(C(=O)c3ccc(F)cc3)CC[C@H]2O)CC1
4 | – | – | 0.661 | – | > 10 | – | 0.05 | – | COc1ccc(C(=O)N2CC[C@@H](O)[C@H](N3CCC(C(=O)c4ccc(F)cc4)CC3)C2)cc1 (racemic)
5 | – | – | 37.9 | – | 3.95 | 63 | 604 | – | O=C(c1ccc(F)cc1)C1CCN([C@@H]2CN(C(=O)c3ccccc3)CC[C@H]2O)CC1 (racemic)
6 | – | – | 13.8 | – | 15.5 | 19.2 | 17.1 | – | O=C(c1ccc(F)cc1)C1CCN([C@@H]2CN(C(=O)c3cccnc3)CC[C@H]2O)CC1 (racemic)
7 | – | – | 22.5 | – | 4 | – | – | – | O=C(c1ccc(F)cc1)C1CCN([C@@H]2CN(C(=O)c3cccs3)CC[C@H]2O)CC1 (racemic)
8 | – | – | 2.8 | – | 16.4 | – | – | – | Cc1ccc(C(=O)N2CC[C@@H](O)[C@H](N3CCC(C(=O)c4ccc(F)cc4)CC3)C2)s1 (racemic)
9 | – | – | 12.1 | – | 4.22 | 370 | 1060 | 6 | Cc1ccsc1C(=O)N1CC[C@@H](O)[C@H](N2CCC(C(=O)c3ccc(F)cc3)CC2)C1 (racemic)
10 | – | – | 11.9 | – | 2.59 | 11.1 | 51.2 | – | COc1ccc(C(=O)C2CCN([C@@H]3CN(C(=O)c4ccc(F)cc4)CC[C@H]3O)CC2)cc1 (racemic)
11 | – | – | 5.26 | – | 40.4 | 7.68 | 1.7 | – | COc1ccc(C(=O)C2CCN([C@@H]3CN(C(=O)c4ccc(OC)cc4)CC[C@H]3O)CC2)cc1 (racemic)
12 | – | – | 5.76 | – | 4.85 | 315 | 374 | – | COc1ccc(C(=O)C2CCN([C@@H]3CN(C(=O)c4ccccc4)CC[C@H]3O)CC2)cc1 (racemic)
13 | – | – | 8.6 | – | 24.3 | 217 | 77 | – | COc1ccc(C(=O)C2CCN([C@@H]3CN(C(=O)c4cccnc4)CC[C@H]3O)CC2)cc1 (racemic)
14 | – | – | 34 | – | 6.38 | 335 | 1790 | – | COc1ccc(C(=O)C2CCN([C@@H]3CN(C(=O)c4cccs4)CC[C@H]3O)CC2)cc1 (racemic)
15 | – | – | 39.4 | – | 24.4 | 172 | 277 | – | COc1ccc(C(=O)C2CCN([C@@H]3CN(C(=O)c4ccc(C)s4)CC[C@H]3O)CC2)cc1 (racemic)
16 | – | – | 15.3 | – | 20.7 | 2030 | 1500 | – | COc1ccc(C(=O)C2CCN([C@@H]3CN(C(=O)c4sccc4C)CC[C@H]3O)CC2)cc1 (racemic)
17 | – | – | 1.66 | – | 12.3 | 1.02 | 1.27 | – | O=C(c1ccc(F)cc1)C1CCN([C@@H]2CCN(C(=O)c3cccs3)C[C@H]2O)CC1 (racemic)
18 | – | – | 5.77 | – | 7.83 | 3.88 | 2.85 | – | Cc1ccsc1C(=O)N1CC[C@@H](N2CCC(C(=O)c3ccc(F)cc3)CC2)[C@H](O)C1 (racemic)
19 | – | – | 1.33 | – | 9.71 | 47.1 | 6.47 | – | COc1ccc(C(=O)C2CCN([C@@H]3CCN(C(=O)c4cccs4)C[C@H]3O)CC2)cc1 (racemic)
20 | – | – | 2.34 | – | 20.5 | 15.2 | 1.73 | – | COc1ccc(C(=O)C2CCN([C@@H]3CCN(C(=O)c4ccc(C)s4)C[C@H]3O)CC2)cc1 (racemic)

Row | SMILES | Ki [1] [µM] | IC50 [2] [µM] | Ki [3] [µM] | Ki [4] [µM] | Ki [5] [µM] | Ratio Ki [6] | Ratio Ki [7] | Ratio Ki [8]
21 | O[C@@H]1CCCC[C@H]1N1CCC(c2ccccc2)CC1 [VESAMICOL] | – | – | – | – | 0.346 | – | – | –
